HKDC1 act = activators of human hexokinase HKDC1. recombinant HKDC1, G6PDH/diaphorase resazurin fluorescence; stronger effect = lower value. Q2TB90. activity change, negative = activation, % at 20 µM. hit rate 0.056% among 340,000. AID 493187;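 active means activation of 40% or more at 20 µM, a change of -40% or lower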
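Dosing: single compound dose of 20 µM, 1% DMSO final / Test system: in-house human HKDC1 enzyme, G6PDH and diaphorase coupling enzymes / Quantity: 5 µg/mL HKDC1 final / Incubation: enzyme reaction 90 min, room temperature, in dark / Buffer or medium: pH 8.0 Tris with MgCl2 / Detection: coupled resazurin-to-resorufin fluorescence, Ex 525/Em 613 nm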
* hit, by the source's call. Only a sample is shown.

SMILES | HKDC1 act
COC(=O)C[C@]1(C(=O)OC)CN(C#N)N(c2ccc(Cl)cc2)C12c1ccccc1-c1ccccc12 | 86.9
Cc1ccc(OP2(=O)Nc3cc(C)c(C)cc3S2)cc1 (configuration not stated) | -40.7*
Cn1ncnc2c(=O)n(C)c(=O)nc1-2 | 69.0
Nc1cnn(-c2ccccc2)c(=O)c1Cl | 44.7
Cc1ccc(N2C(=O)NC(=O)/C(=C/c3ccoc3)C2=O)cc1 | 39.2
